The results in this text go back to the array DNA melting data of Ke et al. (doi:10.1101/2024.01.08.574731).

Series [1] in a line: folding enthalpy; higher = less favourable; fluorescence melt of hairpins on a sequencing array, two-state fit. To be noted: sodium 0.088 M. In a few lines:
(§1)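 In 50 mM Na-HEPES pH 8.0 containing 25 mM NaCl, hairpins from the library on a sequenced MiSeq flow cell were imaged for Cy3 fluorescence at 2.5 °C steps up to 60 °C, with Cy3 and quencher oligos annealed. After normalisation to pre-quench Cy3 and to control constructs, two-state fits with bootstrapping gave melting temperature and folding enthalpy. Four replicates were combined by inverse-variance weighting, and fitted temperatures were shifted up by 9.35 °C to match UV melts.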

Series [2] can be described thus: melting temperature; fluorescence melt of hairpins on a sequencing array, two-state fit, raised by 9.35 °C to match UV melts. As to conditions: sodium 0.088 M. An outline of the steps:
as §1

As for GATCATAATAATGATC ((((((....)))))), the folding enthalpy in series [1] was -35.4 kcal/mol. Besides, the Tm in series [2] is 45.4 °C.

Take GATCTCGCTTGAGATC ((((((....)))))): in series [1], the folding enthalpy is -36.8 kcal/mol. The Tm in series [2] came to 54.4 °C.

GGCATACGAAAGTAGGCC (((.(((....))).))): the folding enthalpy in series [1] is -47.1 kcal/mol. In series [2], the Tm stood at 63.4 °C.

As to GCCTTTGAAAAAAGGC ((((((....)))))), the folding enthalpy in series [1] was -32.6 kcal/mol. The Tm in series [2] came to 59.2 °C.

Consider CGCGGACCTCTCCGCG ((((((....)))))), for which the folding enthalpy in series [1] is -31.9 kcal/mol. In addition, in series [2], the Tm was 68.7 °C.

For GCGTATATACGC ((((....)))), in series [1], the folding enthalpy was -27.1 kcal/mol. Moreover, the Tm in series [2] was 55 °C.

As for GCCAGCGAAAGCTTAGGC ((((((....)))..))), in series [1], the folding enthalpy was -27.3 kcal/mol. Also, the Tm in series [2] is 52 °C.

Regarding GCTCTGGAAACAGAGC ((((((....)))))), in series [1], the folding enthalpy is -37.3 kcal/mol. For the same sequence, the Tm in series [2] is 62.2 °C.

In the case of GATTCCGAAAGGAATC ((((((....)))))), the folding enthalpy in series [1] was -35.7 kcal/mol. Besides, the Tm in series [2] is 64.9 °C.

In the case of GATCATTAATATGATC ((((((....)))))), the folding enthalpy in series [1] is -37.1 kcal/mol. For the same sequence, in series [2], the Tm worked out at 45.5 °C.

As for GGTCAATCGAAAGATACC (((..(((....)))))), the folding enthalpy in series [1] was -13.3 kcal/mol. Further, the Tm in series [2] was 26.9 °C.

As to GGGAACGCGAAAGCGCCC (((..(((....)))))), in series [1], the folding enthalpy was -16.4 kcal/mol. For the same sequence, in series [2], the Tm stood at 46.5 °C.

With GCCGGTACGAAAGTAGGC (((..(((....)))))), the folding enthalpy in series [1] was -24.7 kcal/mol. Also, in series [2], the Tm worked out at 48.7 °C.

In the case of GGGAGCGGAAACACTCCC (((((.(....).))))), the folding enthalpy in series [1] was -37.7 kcal/mol. In addition, the Tm in series [2] worked out at 50.8 °C.

For GACGTCCGAAAGGAGGTC (((.(((....))).))), the folding enthalpy in series [1] is -30.9 kcal/mol. Besides, the Tm in series [2] was 58.3 °C.

For the sequence GATCCTAATGAGGATC ((((((....)))))), the folding enthalpy in series [1] was -34.1 kcal/mol. Also, the Tm in series [2] turned out to be 50.5 °C.

With GATCATGCCCATGATC ((((((....)))))), the folding enthalpy in series [1] was -43 kcal/mol. In series [2], the Tm is 53.5 °C.

Consider GAAAGGACGAAAGTCTTC (((..(((....)))))), for which, in series [1], the folding enthalpy was -11.8 kcal/mol. Also, the Tm in series [2] came out at 24.9 °C.

As to GTCTTTGGAAACAAAGAC (((((((....))))))), the folding enthalpy in series [1] is -42.3 kcal/mol. Moreover, in series [2], the Tm came to 56.5 °C.

Consider GGTTCAGGAAACTGAATC (.(((((....))))).), for which, in series [1], the folding enthalpy is -30.1 kcal/mol. In addition, in series [2], the Tm was 44.2 °C.

In the case of ATGCGGAAACGCAT (((((....))))), the folding enthalpy in series [1] is -17.1 kcal/mol. For the same sequence, the Tm in series [2] was determined as 57.7 °C.

Turning to GCAGGCGAAAGCCCTGC ((((((....))).))), in series [1], the folding enthalpy was -19.2 kcal/mol. Besides, in series [2], the Tm is 65.6 °C.

Take GCATGCGAAAGCATGTGC ((((((....)))..))): the folding enthalpy in series [1] was -15.5 kcal/mol. Besides, in series [2], the Tm was 64 °C.

For GCTGGGCGAAAGCTGAGC (((..((....))..))), the folding enthalpy in series [1] was -21 kcal/mol. Also, the Tm in series [2] was found to be 49.3 °C.

GCGCGCGAAAGCGGTCGC ((((((....)))..))): the folding enthalpy in series [1] is -16.1 kcal/mol. Also, the Tm in series [2] is 63.6 °C.

As to GGTTCGGGAAACTGAACC (((((.(....).))))), in series [1], the folding enthalpy is -47.2 kcal/mol. In series [2], the Tm was determined as 53.2 °C.

As for GCTCTGGGAAACCGGAGC ((((.((....)).)))), the folding enthalpy in series [1] is -52.9 kcal/mol. Further, in series [2], the Tm was determined as 57.2 °C.

For the sequence GTCTCTGGAAACGGAGAC (((((.(....).))))), the folding enthalpy in series [1] was -34.7 kcal/mol. Moreover, the Tm in series [2] amounted to 50.8 °C.

In the case of GATAACGAAAGTTGTATC ((((((....)))..))), in series [1], the folding enthalpy is -18.9 kcal/mol. The Tm in series [2] is 26.9 °C.

As for GCGTCTGGACGC ((((....)))), in series [1], the folding enthalpy is -34.1 kcal/mol. Moreover, the Tm in series [2] was 59.8 °C.

As to GTGGTGGGAAACCGCCAC ((((.((....)).)))), in series [1], the folding enthalpy was -40.2 kcal/mol. Further, the Tm in series [2] was 61.9 °C.

For the sequence GCCTTCGAAAGAAAGGGC ((((((....)))..))), the folding enthalpy in series [1] was -29.4 kcal/mol. Also, the Tm in series [2] turned out to be 43.1 °C.

For the sequence GTCGTCGAAAGACTAGAC ((((((....)))..))), the folding enthalpy in series [1] is -18.4 kcal/mol. In addition, in series [2], the Tm amounted to 42.5 °C.

Turning to GTGGATCGAAAGATTCAC (((.(((....))).))), in series [1], the folding enthalpy was -38.2 kcal/mol. For the same sequence, in series [2], the Tm came to 53.8 °C.

With GATCAGTAGCTGATC ((((((...)))))), in series [1], the folding enthalpy was -35.8 kcal/mol. The Tm in series [2] is 48.3 °C.

For GATGACGAAAGTCAATC ((((((....))).))), the folding enthalpy in series [1] is -16.2 kcal/mol. The Tm in series [2] was found to be 43.7 °C.

Consider GAAATCGGAAACGATTTC (((((((....))))))), for which, in series [1], the folding enthalpy was -42.9 kcal/mol. The Tm in series [2] came to 59.5 °C.
